# Published values from different studies.
# Protocols differ between the studies behind these lines.
# ADRB2: Beta-2 adrenergic receptor (ADRB2, Homo sapiens, UniProt P07550)
# P2RY6: P2Y purinoceptor 6 (P2RY6, Homo sapiens, UniProt Q15077)
# CNR2: Cannabinoid receptor 2 (CNR2, Homo sapiens, UniProt P34972)
# MMP2: 72 kDa type IV collagenase (MMP2, Homo sapiens, UniProt P08253)
Compound,target,test,conditions,IC50
CCC1(c2ccc(C)cc2)C(=O)N(C(=O)OC(C)C)N1C(=O)OC(C)C (stereo not shown),"Monoacylglycerol lipase ABHD6 (Abhd6, Mus musculus, UniProt Q8R2Y0)","enzyme activity, inhibitor",,3000 nM
CN1[C@@H]2CC[C@H]1C[C@@H](OC(=O)c1c[nH]c3ccccc13)C2,ADRB2,"ligand displacement, radioligand",cell membranes,37700 nM
CCOCc1nc(O)c(-c2nnc(Cc3ccc(Cl)cn3)o2)c(O)c1-c1c(OC)cccc1OC,ADRB2,"ligand displacement, radioligand",,> 30000 nM
O=C(OCc1ccccc1)c1ccc(O)cc1,"Histone-lysine N-methyltransferase SETD7 (SETD7, Homo sapiens, UniProt Q8WTS6)","enzyme activity, inhibitor",,> 333000 nM
CC[Si](C#Cc1ccc2c(c1)C=C([N+](=O)[O-])C(C(F)(F)F)O2)(CC)CC (stereo not shown),P2RY6,"calcium signal, antagonist",,~1000 nM
Cc1c(C(=O)N[C@H]2CCCC[C@H]2N)nc(-c2ccc(Cl)cc2Cl)n1-c1ccc(OS(=O)(=O)CCC(F)(F)F)cc1 (racemic),CNR2,"GTPγS binding, antagonist",cell membranes,805 nM
CN(C)CCN(C(=O)c1ccc(Cl)s1)c1nc2ccccc2s1,"Short transient receptor potential channel 6 (Trpc6, Mus musculus, UniProt Q61143)","calcium signal, fluorescence",,15100 nM
O=[N+]([O-])C1=Cc2cc(C#Cc3ccc(F)cc3)ccc2OC1C(F)(F)F (stereo not shown),P2RY6,"calcium signal, antagonist, fluorescence",,4400 nM
Cc1noc(-c2cc3cc(-c4nc(C(=O)NCc5ccc(=O)[nH]c5)[nH]c4C)ccc3[nH]2)n1,MMP2,"enzyme activity, inhibitor",,> 24000 nM
CCCN(CCC)CCc1cccc2c1CC(=O)N2,ADRB2,"ligand displacement, radioligand",cell membranes,200000 nM
Cc1c(C(=O)NN2CCCCC2)nc(-c2ccc(Cl)cc2Cl)n1-c1ccc(OS(=O)(=O)CCC(C)(C)C)cc1,CNR2,"GTPγS binding, antagonist",cell membranes,1360 nM
CC(=O)N[C@H]1CC(=O)NCCCC[C@@H](C(=O)N[C@@H](CCCNC(=N)N)C(=O)c2nc3ccc(C(=O)N[C@H](C(N)=O)C(C)C)cc3s2)NC(=O)[C@H](CC(C)C)NC1=O,"Serine protease hepsin (HPN, Homo sapiens, UniProt P05981)","enzyme activity, inhibitor, fluorescence",with preincubation,5.4 nM
Cc1csc(COCC(=O)C23CC4CC(CC(C4)C2)C3)n1,"11-beta-hydroxysteroid dehydrogenase 1 (HSD11B1, Homo sapiens, UniProt P28845)","enzyme activity in cells, inhibitor",,71 nM
Cn1nc(C(=O)NCc2ccc(C(=O)O)cc2)cc1-c1ccc2[nH]c(-c3ccncn3)cc2c1,MMP2,"enzyme activity, inhibitor",,> 20000 nM
COc1ccc2nc(/N=C3/NC(=O)C(=Cc4cc(I)c(O)c(OC)c4)S3)sc2c1,"Aldo-keto reductase family 1 member B1 (Akr1b1, Rattus norvegicus, UniProt P07943)","enzyme activity, inhibitor, absorbance",pH 6.2,> 50000 nM
CCCN(CCCCOCCOCCOCCOCC(=O)N[C@H](C(=O)N1C[C@H](O)C[C@H]1C(=O)NCc1ccc(-c2scnc2C)cc1)C(C)(C)C)C[C@@H](C)NC(=O)c1ccc(-c2noc(C(F)(F)F)n2)cc1,"Histone deacetylase 7 (HDAC7, Homo sapiens, UniProt Q8WUI4)","enzyme activity, inhibitor, fluorescence",,130 nM
Cn1nc(C(=O)NCc2ccc(C(=O)O)cc2)cc1-c1ccc2[nH]c(-c3cncnc3)cc2c1,MMP2,"enzyme activity, inhibitor",,> 20000 nM
CC(C)(C)n1nc(-c2cnc3cc(OC4CC4)ccc3c2)c(C(N)=O)c1N,"Casein kinase I isoform alpha (CSNK1A1, Homo sapiens, UniProt P48729)","cell-free assay, inhibitor",,2910 nM
O=C(c1ccc(-c2cccc(C(F)(F)F)c2)o1)N1CCN2CCC1CC2,"Neuronal acetylcholine receptor subunit alpha-7 (CHRNA7, Homo sapiens, UniProt P36544)","ion current, two-electrode voltage clamp",oocytes,1200 nM
